From article PMC7384521 (ACS chemical biology, 2020)

Key:
SMARCA4(BD)-HiBiT = assay: HiBiT CETSA of SMARCA4; assay type: cell-based; conditions: for luminescence of SMARCA4(BD)-HiBiT: OCI/AML-2 cells, 37 °C
In short: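 SMARCA4 bromodomain (residues 1426-1531) fused to HiBiT, stably expressed in OCI/AML-2 cells (alpha-MEM, 20% FBS) by lentiviral spinoculation: 2,000 rpm, 1 h, room temperature, 8 μg/mL polybrene. Cells were drug-treated at 37 °C without heating. Raw luminescence was read after adding Nano-Glo HiBiT lytic detection reagent.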

AF9(YEATS)-HiBiT = assay: ITDR at 37 °C of AF9; assay type: cell-based; conditions: OCI/AML-2 cells, 1 hour
ENL(YEATS)-HiBiT [1] = assay: HiBiT CETSA performed on pre-lysed cells; conditions: cells lysed first, then treated; 37 °C
full-length ENL-HiBiT = assay: HiBiT CETSA melt curve of full-length ENL-HiBiT; assay type: cell-based; conditions: HEK293T cells
ENL(YEATS)-HiBiT [2] = assay: HiBiT CETSA; assay type: cell-based
BRD4 bromodomain 1 (BD1) = assay: HTRF histone-binding assay, BRD4 BD1 with tetra-acetyl H4
In short: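 BRD4 BD1 (purchased, 10 nM) with 13.3 nM tetra-acetylated H4. Buffer was 25 mM HEPES pH 7, 20 mM NaCl, 0.2% Pluronic F-127, 0.05% BSA; detection used 1 nM Eu-anti-His antibody plus 8.9 nM APC-streptavidin. Compound added by pin tool and incubated 2 h or more. Read at 337 nm excitation as the 665/620 nm emission ratio; percent inhibition relative to vehicle (maximum) and no-peptide (minimum) controls.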

YEATS4/GAS41 = assay: Biolayer interferometry, immobilized biotin-YEATS4; assay type: binding; conditions: BLI
ENL YEATS [3] = target: T1, ENL YEATS (Homo sapiens, UniProt Q03111); assay: MALDI-TOF mass spectrometry for covalent adducts; conditions: high-resolution MALDI-TOF
T1 sequence (Q03111 1-148): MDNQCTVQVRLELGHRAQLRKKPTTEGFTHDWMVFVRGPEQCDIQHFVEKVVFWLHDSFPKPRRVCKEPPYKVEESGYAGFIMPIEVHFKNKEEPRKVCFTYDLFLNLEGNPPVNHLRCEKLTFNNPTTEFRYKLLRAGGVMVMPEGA

ENL YEATS [4] = target: T1, ENL YEATS; assay: HTRF histone-binding assay, ENL YEATS with H3K27cr
In short: (§1)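 HTRF in 25 mM HEPES pH 7, 20 mM NaCl, 0.2% Pluronic F-127, 0.05% BSA, with 1 nM Eu-anti-His antibody and 8.9 nM APC-streptavidin. ENL: recombinant His-tagged ENL YEATS(1-148), 5 nM, with 13.3 nM biotinylated H3(13-32)K27cr. AF9: purchased AF9 YEATS, 5 nM, with 100 nM of the same peptide. Compound pin-transferred, incubated ≥2 h; 337 nm excitation, 665/620 nm ratio; percent inhibition scaled to vehicle (max) and no-peptide (min) wells.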

endogenous ENL protein = assay: Immunoblot-based CETSA on endogenous ENL; assay type: cell-based; conditions: 80 μM, OCI/AML-2 cells, 1 hr
In short: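 CETSA on endogenous ENL followed a previously published protocol. Immunoblot detection used an anti-ENL rabbit monoclonal antibody (D9M4B) and an anti-GAPDH mouse monoclonal antibody (6C5).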

AF9 YEATS = target: T2, AF9 YEATS (Homo sapiens, UniProt P42568); assay: HTRF histone-binding assay, AF9 YEATS with H3K27cr; conditions: read-out: IC50, HTRF AF9 YEATS crotonyl-lysine recognition
T2 sequence (P42568 1-138 limits assumed): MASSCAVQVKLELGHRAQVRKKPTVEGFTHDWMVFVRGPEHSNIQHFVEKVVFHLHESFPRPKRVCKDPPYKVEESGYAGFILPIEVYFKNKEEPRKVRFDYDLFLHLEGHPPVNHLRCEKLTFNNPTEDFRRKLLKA
In short: as §1

O=C(/C=C/N1C[C@H]2C[C@@H]1CN2c1ccccn1)c1ccccc1O [PFI-3]
concentration required to elevate the luminescence from SMARCA4(BD)-HiBiT (SMARCA4(BD)-HiBiT; ITDR): 80 µM | luminescence of SMARCA4(BD)-HiBiT (SMARCA4(BD)-HiBiT): able to elevate luminescence

C[C@H]1CCCN1Cc1nc2cc(NC(=O)c3ccc4c(cnn4C)c3)ccc2[nH]1 [SGC-iMLLT]
ITDR luminescence, AF9(YEATS)-HiBiT (AF9(YEATS)-HiBiT): dose-dependent increases in luminescence | luminescence of ENL(YEATS)-HiBiT in cell lysates (ENL(YEATS)-HiBiT [1]): luminescence was increased | luminescence-based melt curve of full-length ENL-HiBiT (full-length ENL-HiBiT): did not affect | ITDR luminescence, wild-type ENL YEATS (ENL(YEATS)-HiBiT [2]; 37 °C, HEK293T cells, 1 hour): dose-responsive increases in luminescence | CETSA melt curve of ENL(YEATS)-HiBiT (ENL(YEATS)-HiBiT [2]; HEK293T cells, 1-hour treatment, luminescence normalized to 37 °C): rightward shift | luminescence of SMARCA4(BD)-HiBiT (SMARCA4(BD)-HiBiT): no such effect

O=C(/C=C/c1ccc(-n2ccnc2)cc1)N1CCN(C(=O)c2ccco2)CC1 [sCGT990]
inhibition of BRD4 BD1 association with tetra-acetyl H4 (BRD4 bromodomain 1 (BD1)): does not inhibit | binding to YEATS4/GAS41 (YEATS4/GAS41): does not efficiently bind | covalent adducts with ENL YEATS (ENL YEATS [3]): unable to identify covalent adducts | concentration required to reliably elevate ENL(YEATS)-HiBiT luminescence (ENL(YEATS)-HiBiT [2]; living cells, dose-response): 80 µM | IC50, HTRF ENL YEATS association with H3K27cr (ENL YEATS [4]): 19 µM | stabilization of endogenous ENL by immunoblot-based CETSA (endogenous ENL protein): weak, if any, stabilization | IC50 (AF9 YEATS): 62 µM

crotonylated histone peptide: peptide substrate, H3K27cr, used to treat cell lysates
luminescence of ENL(YEATS)-HiBiT in cell lysates (ENL(YEATS)-HiBiT [1]): luminescence was increased
